Data from ChEMBL document CHEMBL4138161, “Discovery of simplified sampangine derivatives as novel fungal biofilm inhibitors” (Eur J Med Chem, 2018).
≈ marks a conversion by molar mass, not a printed value. Calls of active or inactive are those of the source. The calls are words filed in the database; no cut-off is given here.

Columns and labels:
Staphylococcus aureus [1] = experiment: Antibacterial activity against Staphylococcus aureus NRS271 after 24 hrs; type: functional; conditions: NRS271, 24 h
Staphylococcus aureus [2] = experiment: Antibacterial activity against Staphylococcus aureus Mu50 after 24 hrs; type: functional; conditions: Mu50, 24 h
CAPAN-1 = experiment: Cytotoxicity against human Capan1 cells assessed as cell growth inhibition after 48 hrs by CCK8 assay; type: cell-based; conditions: CAPAN-1, 48 h
Candida albicans [3] = experiment: Antifungal activity against Candida albicans SC5314 after 24 hrs by spectrophotometric analysis; type: functional; conditions: SC5314, 24 h
How it was run: (§1)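 Broth microdilution in RPMI 1640, inoculum 5×10^3 CFU/mL, compounds from 6.4 mg/mL DMSO stocks, 35 ℃ for 24 h. Growth read as OD600; MIC80 taken as lowest concentration giving 80% growth inhibition. Triplicate.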

Candida parapsilosis = experiment: Antifungal activity against Candida parapsilosis 22019 after 24 hrs by spectrophotometric analysis; type: functional; conditions: Lodderomyces parapsilosis, 22019, 24 h; how it was run: as §1
Nakaseomyces glabratus = experiment: Antifungal activity against Candida glabrata 537 after 24 hrs by spectrophotometric analysis; type: functional; conditions: Nakaseomyces glabratus, 537, 24 h; how it was run: as §1
Cryptococcus neoformans = experiment: Antifungal activity against Cryptococcus neoformans 32609 after 24 hrs by spectrophotometric analysis; type: functional; conditions: Cryptococcus neoformans, 32609, 24 h; how it was run: as §1
Aspergillus fumigatus = experiment: Antifungal activity against Aspergillus fumigatus 07544 after 24 hrs by spectrophotometric analysis; type: functional; conditions: Aspergillus fumigatus, 07544, 24 h; how it was run: as §1
Trichophyton rubrum = experiment: Antifungal activity against Trichophyton rubrum Cmccftla after 24 hrs by spectrophotometric analysis; type: functional; how it was run: as §1
Candida albicans [4] = experiment: Antifungal activity against Candida albicans SC5314 after 48 hrs by spectrophotometric analysis; type: functional; conditions: SC5314, 48 h
Candida albicans [5] = experiment: Antifungal activity against fluconazole-resistant Candida albicans clinical isolate 032 after 24 hrs by spectrophotometric analysis; type: functional; conditions: isolate 032, 24 h
How it was run: (§2)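 Broth microdilution (MIC80) against fluconazole-resistant clinical C. albicans isolates from a Shanghai hospital. Strains were grown in YPD at 30 ℃. Compounds came from 6.4 mg/mL DMSO stocks and were tested over a concentration series on 5×10^3 CFU/mL inoculum in RPMI 1640 at 35 ℃ for 24 h. OD600 was read; MIC80 is the lowest concentration giving 80% growth inhibition. Done in triplicate.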

Candida albicans [6] = experiment: Antifungal activity against fluconazole-resistant Candida albicans clinical isolate 1010 after 24 hrs by spectrophotometric analysis; type: functional; conditions: isolate 1010, 24 h; how it was run: as §2
Candida albicans [7] = experiment: Antifungal activity against fluconazole-resistant Candida albicans isolate J38 clinical isolate after 24 hrs by spectrophotometric analysis; type: functional; conditions: isolate J38, 24 h; how it was run: as §2
Candida albicans [8] = experiment: Antifungal activity against fluconazole-resistant Candida albicans isolate Chang7 clinical isolate after 24 hrs by spectrophotometric analysis; type: functional; conditions: isolate Chang7, 24 h; how it was run: as §2
Candida albicans [9] = experiment: Antifungal activity against fluconazole-resistant Candida albicans clinical isolate 103 after 24 hrs by spectrophotometric analysis; type: functional; conditions: isolate 103, 24 h; how it was run: as §2
Candida albicans [10] = experiment: Fungicidal activity against Candida albicans SC5314 assessed as reduction in colony forming units at 0.8 ug/ml after 48 hrs by time-kill assay; type: functional, organism-based
How it was run: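 Time-kill: overnight cells PBS-washed, resuspended in RPMI 1640 at 1×10^6 cells/mL with compound, shaken at 200 rpm at 30 ℃. At set time points, dilutions plated on YPD agar and colonies counted after 48 h at 30 ℃. Three independent runs.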

Candida albicans [11] = experiment: Antibiofilm activity against Candida albicans SC5314 assessed inhibition of yeast-to-hypha morphological transition at 0.25 ug/ml after 3 hrs; type: functional, organism-based
How it was run: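 Cells were induced to form hyphae in YPD with 10% (vol/vol) fetal bovine serum at 37°C for 3 h with compound. Cell morphology was then photographed. Strains were routinely grown beforehand in YPD at 30°C with shaking.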

Candida albicans [12] = experiment: Antibiofilm activity against Candida albicans SC5314 cultured in Lee media assessed inhibition of yeast-to-hypha morphological transition after 3 hrs; type: functional, organism-based
How it was run: (§3)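 Hyphal induction in Lee's (pH 6.8), Spider, SLAD or RPMI 1640 medium with compound; morphology assessed by microscopy.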

Candida albicans [13] = experiment: Antibiofilm activity against Candida albicans SC5314 cultured in Spider media assessed inhibition of yeast-to-hypha morphological transition after 3 hrs; type: functional, organism-based; how it was run: as §3
Candida albicans [14] = experiment: Antibiofilm activity against Candida albicans SC5314 cultured in SLAD media assessed inhibition of yeast-to-hypha morphological transition after 3 hrs; type: functional, organism-based; how it was run: as §3
Candida albicans [15] = experiment: Antibiofilm activity against Candida albicans SC5314 assessed down regulation of ECE1 gene at 0.4 ug/ml after 1 hr by qRT-PCR analysis; type: functional, organism-based
How it was run: (§4)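 Biofilm grown in dishes with 0.4 µg/mL compound or DMSO control for 1 h; total RNA isolated and transcripts quantified by real-time RT-PCR. Normalized to 18S rRNA, expressed as fold change vs untreated SC5314. Mean ± SD of three independent experiments.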

Candida albicans [16] = experiment: Antibiofilm activity against Candida albicans SC5314 assessed down regulation of HGC1 gene at 0.4 ug/ml after 1 hr by qRT-PCR analysis; type: functional, organism-based; how it was run: as §4
Candida albicans [17] = experiment: Antibiofilm activity against Candida albicans SC5314 assessed down regulation of HWP1 gene at 0.4 ug/ml after 1 hr by qRT-PCR analysis; type: functional, organism-based; how it was run: as §4
Candida albicans [18] = experiment: Antibiofilm activity against Candida albicans SC5314 assessed down regulation of UME6 gene at 0.4 ug/ml after 1 hr by qRT-PCR analysis; type: functional, organism-based; how it was run: as §4
Candida albicans [19] = experiment: Antibiofilm activity against Candida albicans SC5314 assessed down regulation of EAP1 gene at 0.4 ug/ml after 1 hr by qRT-PCR analysis; type: functional, organism-based; how it was run: as §4
Candida albicans [20] = experiment: Antibiofilm activity against Candida albicans SC5314 assessed down regulation of RAS1 gene at 0.4 ug/ml after 1 hr by qRT-PCR analysis; type: functional, organism-based; how it was run: as §4
Candida albicans [21] = experiment: Antibiofilm activity against Candida albicans SC5314 assessed down regulation of CEK1 gene at 0.4 ug/ml after 1 hr by qRT-PCR analysis; type: functional, organism-based; how it was run: as §4
Candida albicans [22] = experiment: Antibiofilm activity against Candida albicans SC5314 assessed down regulation of CPH1 gene at 0.4 ug/ml after 1 hr by qRT-PCR analysis; type: functional, organism-based; how it was run: as §4
Candida albicans [23] = experiment: Antifungal activity against Candida albicans infected in Sprague-Dawley rat vaginal infection model assessed as reduction in vaginal fungal burden at 1 mg/kg, administered intravaginally on day 1 to day 3 post fungal inoculation measured on day 4; type: functional, organism-based
How it was run: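 Ovariectomized rats inoculated intravaginally with 0.1 mL of 1×10^7 CFU/mL C. albicans on days 10, 11 and 12 after surgery. Compound in saline with 1% DMSO (2, 4, 8 mg/mL) given intravaginally on days 1–3 post-inoculation. On day 4, 100 µL vaginal fluid plated on chloramphenicol SDA agar for CFU counts.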

Candida albicans [24] = experiment: Antibiofilm activity against Candida albicans SC5314 assessed inhibition of cellular surface hydrophobicity at 0.2 to 1.6 ug/ml incubated for 24 hrs; type: functional, organism-based
How it was run: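 Biofilms treated with compound for 24 h were detached and resuspended in PBS to OD600 1.0. Suspension was vortexed with octane (4:1 by volume) for 3 min, then left 3 min at room temperature to separate. Aqueous-phase OD600 was compared with a no-octane control as (control − overlay)/control × 100%. Three replicates per group across three independent experiments.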

Row | SMILES | MIC80 (Staphylococcus aureus [1]) [µg/mL] | MIC80 (Staphylococcus aureus [2]) [µg/mL] | IC50 (CAPAN-1) [µM] | MIC80 (Candida albicans [3]) [µg/mL] | MIC80 (Candida parapsilosis) [µg/mL] | MIC80 (Nakaseomyces glabratus) [µg/mL] | MIC80 (Cryptococcus neoformans) [µg/mL] | MIC80 (Aspergillus fumigatus) [µg/mL] | MIC80 (Trichophyton rubrum) [µg/mL] | MIC80 (Candida albicans [4]) [µg/mL] | MIC80 (Candida albicans [5]) [µg/mL] | MIC80 (Candida albicans [6]) [µg/mL] | MIC80 (Candida albicans [7]) [µg/mL] | MIC80 (Candida albicans [8]) [µg/mL] | MIC80 (Candida albicans [9]) [µg/mL] | Activity (Candida albicans [10]) | Activity (Candida albicans [11]) | Activity (Candida albicans [12]) | Activity (Candida albicans [13]) | Activity (Candida albicans [14]) | also measured
1 | CCc1ccnc2c1C(=O)c1sc([N+](=O)[O-])cc1C2=O | > 128 | > 128 | > 100 | 0.5 (≈ 1.73 µM) | 1 (≈ 3.47 µM) | 2 (≈ 6.94 µM) | 1 (≈ 3.47 µM) | 4 (≈ 13.9 µM) | 0.5 (≈ 1.73 µM) | 0.25 (≈ 0.867 µM) | 0.5 (≈ 1.73 µM) | 0.25 (≈ 0.867 µM) | 0.25 (≈ 0.867 µM) | 0.25 (≈ 0.867 µM) | 0.25 (≈ 0.867 µM) | Active | Active | Dose-dependent effect | Dose-dependent effect | Dose-dependent effect | Activity (Candida albicans [15]): Active; Activity (Candida albicans [16]): Active; Activity (Candida albicans [17]): Active; Activity (Candida albicans [18]): Active; Activity (Candida albicans [19]): Active; Activity (Candida albicans [20]): Active; Activity (Candida albicans [21]): Active; Activity (Candida albicans [22]): Active; Activity (Candida albicans [23]): Active; Activity (Candida albicans [24]): Active
2 | CCCc1ccnc2c1C(=O)c1sc([N+](=O)[O-])cc1C2=O | > 128 | > 128 | > 100 | 0.5 (≈ 1.65 µM) | 0.5 (≈ 1.65 µM) | 2 (≈ 6.62 µM) | 1 (≈ 3.31 µM) | 4 (≈ 13.2 µM) | 2 (≈ 6.62 µM) | 0.5 (≈ 1.65 µM) | 1 (≈ 3.31 µM) | 0.5 (≈ 1.65 µM) | 1 (≈ 3.31 µM) | 1 (≈ 3.31 µM) | 0.5 (≈ 1.65 µM) | Active | Active | Dose-dependent effect | Dose-dependent effect | Dose-dependent effect | Activity (Candida albicans [15]): Active; Activity (Candida albicans [16]): Active; Activity (Candida albicans [17]): Active; Activity (Candida albicans [18]): Active; Activity (Candida albicans [19]): Active; Activity (Candida albicans [20]): Active; Activity (Candida albicans [21]): Active; Activity (Candida albicans [22]): Active; Activity (Candida albicans [23]): Active; Activity (Candida albicans [24]): Active
